Measurements: ChEMBL document CHEMBL1156973, “(-)-Carbodine: enantiomeric synthesis and in vitro antiviral activity against various strains of influenza virus including H5N1 (avian influenza) and novel 2009 H1N1 (swine flu)” (Bioorg Med Chem Lett, 2010)

Experiments:
[1] = tested on: Influenza A virus; assay: Antiviral activity against Influenza A virus Wisconsin/67/2005/H3N2 infected MDCK cells after 3 days by virus yield reduction assay; assay type: functional, Influenza A virus (A/Wisconsin/67/2005(H3N2)); conditions: Influenza A virus, MDCK, 72 h
Summary of the method: (§1)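 Yield reduction assay: MDCK cells got serial compound dilutions and ≤300 CCID50 virus, in triplicate. Progeny virus was titrated. EC90 is the concentration reducing the infectious titer by 90%, as the mean of triplicates.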

[2] = tested on: H5N1 subtype; assay: Antiviral activity against Influenza A virus Hong Kong/213/2003/H5N1 infected MDCK cells assessed as inhibition of virus-induced cytopathic effect after 3 days; assay type: functional, organism-based, Influenza A virus (A/Hong Kong/213/2003(H5N1)); conditions: 72 h
[3] = Selectivity ratio of IC50 for MDCK cells to EC50 for Influenza A virus Hong Kong/213/2003/H5N1 by neutral red dye uptake assay; assay type: ADME, cell-based; conditions: dog; for selectivity ratio: MDCK cells, read-out: Ratio IC50/EC50
Summary of the method: (§2)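 Neutral red uptake in MDCK cells: IC50 (50% inhibition of uninfected cells) divided by EC50 (50% inhibition of virus effect), both from replicate serial-dilution assays.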

[4] = tested on: Influenza B virus; assay: Antiviral activity against Influenza B virus Malaysia/2506/2004 infected MDCK cells assessed as inhibition of virus-induced cytopathic effect after 3 days; assay type: functional, organism-based, B/Malaysia/2506/2004; conditions: Influenza B virus, B/Malaysia/2506/2004, MDCK, 72 h
Summary of the method: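 Triplicate MDCK (ATCC CCL-34) wells got serial dilutions of compound. They were then inoculated with ≤300 CCID50, enough for ~100% CPE in control wells within 3 days, using the same inoculum for all replicates. CPE was scored visually. EC50 is the concentration reducing CPE by 50%, as the mean of triplicates.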

[5] = Selectivity ratio of IC50 for MDCK cells to EC90 for Influenza A virus Vietnam/1203/ 2004H/H5N1 by virus yield reduction assay; assay type: ADME, cell-based; conditions: dog; for selectivity ratio: MDCK cells
Summary of the method: (§3)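 IC50 (50% inhibition of uninfected MDCK cells) divided by EC90 (concentration reducing the infectious virus titer by 90% in the yield reduction assay).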

[6] = tested on: Influenza B virus; assay: Antiviral activity against Influenza B virus Malaysia/2506/2004 infected MDCK cells after 3 days by virus yield reduction assay; assay type: functional, B/Malaysia/2506/2004; summary of the method: as §1
[7] = Selectivity ratio of IC50 for MDCK cells to EC50 for Influenza A virus Gull/PA/4175/83/H5N1 by neutral red dye uptake assay; assay type: ADME, cell-based; conditions: dog, MDCK cells; read-out: Ratio IC50/EC50; summary of the method: as §2
[8] = Selectivity ratio of IC50 for MDCK cells to EC50 for inhibition of virus-induced cytopathic effect of Influenza A virus Hong Kong/213/2003/H5N1; assay type: cell-based; conditions: dog, read-out: Ratio IC50/EC50
Summary of the method: (§4)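 IC50 (50% inhibition of uninfected MDCK cells) divided by EC50 (concentration reducing virus-induced CPE by 50%, scored visually), both from replicate serial-dilution assays.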

[9] = tested on: H5N1 subtype; assay: Antiviral activity against Influenza A virus Gull/PA/4175/83/H5N1 infected MDCK cells assessed as inhibition of virus-induced cytopathic effect after 3 days; assay type: functional, organism-based, Influenza A virus (A/gull/Pennsylvania/4175/83(H5N1)); conditions: Influenza A virus, MDCK, 72 h
[10] = tested on: Influenza B virus; assay: Antiviral activity against Influenza B virus Malaysia/2506/2004 infected MDCK cells after 42 to 46 hrs by neutral red dye uptake assay; assay type: functional, organism-based, B/Malaysia/2506/2004; conditions: Influenza B virus, B/Malaysia/2506/2004, MDCK
Summary of the method: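 Triplicate MDCK wells got serial compound dilutions, then ≤300 CCID50 of virus, with the same inoculum for all replicates. Antiviral effect was read by neutral red dye uptake. EC50 is the concentration giving 50% inhibition of the virus effect, as the mean of triplicates.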

[11] = tested on: H5N1 subtype; assay: Antiviral activity against Influenza A virus Hong Kong/213/2003/H5N1 infected MDCK cells after 42 to 46 hrs by neutral red dye uptake assay; assay type: functional, organism-based, Influenza A virus (A/Hong Kong/213/2003(H5N1))
[12] = tested on: H5N1 subtype; assay: Antiviral activity against Influenza A virus Hong Kong/213/2003/H5N1 infected MDCK cells after 3 days by virus yield reduction assay; assay type: functional, Influenza A virus (A/Hong Kong/213/2003(H5N1)); conditions: Influenza A virus, MDCK, 72 h
[13] = Selectivity ratio of IC50 for MDCK cells to EC50 for Influenza A virus California/07/2009 /H1N1 by neutral red dye uptake assay; assay type: ADME, cell-based; conditions: dog, MDCK cells; read-out: Ratio IC50/EC50; summary of the method: as §2
[14] = tested on: Influenza A virus (A/Puerto Rico/8/1934(H1N1)); assay: Antiviral activity against Influenza A virus Solomon Islands/03/2006/H1N1 infected MDCK cells after 3 days by virus yield reduction assay; assay type: functional, Influenza A virus (A/Solomon Islands/3/2006(H1N1)); conditions: Influenza A virus, MDCK, 72 h; summary of the method: as §1
[15] = Selectivity ratio of IC50 for MDCK cells to EC90 for Influenza A virus California/07/2009 /H1N1 by virus yield reduction assay; assay type: ADME, cell-based; conditions: dog, MDCK cells; summary of the method: as §3
[16] = Selectivity ratio of IC50 for MDCK cells to EC50 for inhibition of virus-induced cytopathic effect of Influenza A virus Duck/MN/1525/81/H5N1; assay type: cell-based; conditions: dog, MDCK cells; read-out: Ratio IC50/EC50; summary of the method: as §4
[17] = Selectivity ratio of IC50 for MDCK cells to EC90 for Influenza A virus Hong Kong/213/2003/H5N1 by virus yield reduction assay; assay type: ADME, cell-based; conditions: dog, MDCK cells; summary of the method: as §3
[18] = Influenza B virus, B/Malaysia/2506/2004, MDCK, 72 h

Nc1ccn([C@@H]2C[C@H](CO)[C@@H](O)[C@H]2O)c(=O)n1
EC90 [1]: 2.5 µM
EC50 [2]: 0.7 µM
Ratio IC50/EC50 ([3]; mdck): > 518
EC50 [4]: 0.6 µM
Ratio ([5]; mdck): > 73
EC90 [6]: 1.5 µM
selectivity ratio [7]: > 414
selectivity ratio [8]: > 591
EC50 [9]: 0.8 µM
EC50 [10]: 0.8 µM
EC50 ([11]; mdck): 0.8 µM
EC90 [12]: 2.1 µM
selectivity ratio [13]: > 259
EC90 [14]: 1.3 µM
selectivity ratio [15]: > 109
selectivity ratio [16]: > 230
selectivity ratio [17]: > 197

Nc1ccn([C@H]2C[C@@H](CO)[C@H](O)[C@@H]2O)c(=O)n1
EC90 [1]: > 41 µM
EC50 [2]: > 41 µM
selectivity ratio [3]: < 10
EC50 [4]: > 41 µM
selectivity ratio [5]: < 10
EC90 [6, 18]: > 41 µM
selectivity ratio [7]: < 10
selectivity ratio [8]: < 10
EC50 [9]: > 41 µM
EC50 [10]: > 41 µM
EC50 ([11]; Influenza A virus, MDCK): > 41 µM
EC90 [12]: > 41 µM
selectivity ratio [13]: 1
EC90 [14]: > 41 µM
selectivity ratio [15]: 1
selectivity ratio [16]: 1
selectivity ratio [17]: < 10

NC(=O)c1ncn([C@@H]2O[C@H](CO)[C@@H](O)[C@H]2O)n1 [RIBAVIRIN]
EC90 [1]: 21.7 µM
EC50 [2]: 4.3 µM
selectivity ratio [3]: > 139
EC50 [4]: 10.2 µM
selectivity ratio [5]: > 113
EC90 [6, 18]: 22.2 µM
selectivity ratio [7]: > 48
selectivity ratio [8]: > 305
EC50 [9]: 23.6 µM
EC50 [10]: 19.5 µM
EC50 ([11]; Influenza A virus, MDCK): 9.4 µM
EC90 [12]: 16.8 µM
selectivity ratio [13]: > 68
EC90 [14]: 27 µM
selectivity ratio [15]: > 101
selectivity ratio [16]: > 37
selectivity ratio [17]: > 78
